According to PMC11610768 (The AAPS journal, 2023):
Read-outs that look alike come from different tables or passages of the source.

What was measured:
[1] = system: cyclin D1 in A2780 cells; experiment: Concentration-dependent changes in cyclin D1 in A2780 cells; format: cell-based, human; conditions: 24 h exposure, 1-15 µM, ELISA
In short: (§1)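 Cells grown in RPMI 1640 with 10% FBS and 1% antibiotic-antimycotic, seeded overnight at 37°C, 5% CO2, then exposed to test compound (DMSO) at 0–15 µM for 24 h. SKOV3 only: 2–24 h time course at 2.5 and 10 µM, and washout after 24 h at 10 µM with recovery at 4, 8, 24 h. Cyclin D1 measured by sandwich ELISA (5 µg protein, duplicates, OD 450 nm) and by western blot (20 µg lysate, β-actin reprobe).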

[2] = system: cyclin D1 in SKOV3 cells; experiment: Concentration- and time-dependent changes in cyclin D1 in SKOV3 cells; format: cell-based, human
In short: as §1

[3] = system: mortalin; experiment: Western blot of total mortalin in ovarian cancer cells; format: cell-based, human
[4] = format: in vivo, mice
In short: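 Tumour-bearing nude mice (intraperitoneal SKOV3) received 60 mg/kg oral daily for 7 days in 30% Kolliphor HS 15. Saphenous blood was taken at 1, 4, 6, 8, 12 h after the first dose and at troughs 24–144 h, with 3 mice per point in rotating subgroups. Tissues were taken after the last dose. For HPLC-UV, plasma or tissue homogenate (3 mL/g phosphate buffer, pH 7.4) plus internal standard underwent acetonitrile precipitation, centrifugation and filtration. LLOQ 5 ng/mL; values given as mean ± SD.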

[5] = system: cyclin D1 in SKOV3 tumors; experiment: Cyclin D1 in SKOV3 xenograft tumors; format: in vivo, mice; conditions: 60 mg/kg oral once daily, observed at 12 h
In short: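 Female athymic nude mice (Foxn1nu, 6–8 weeks) were given intraperitoneal SKOV3-luc cells, and tumours were confirmed after about 3 weeks. Dosing: 60 mg/kg oral, daily for 7 days, as a suspension in 30% Kolliphor HS 15 (6 mg/mL, 10 mL/kg); vehicle controls, n = 3. Tumours were taken after the last dose; archived 24-h single-dose tumours were also used. Lysate (5 µg protein) run in a total cyclin D1 sandwich ELISA in duplicate, read at OD 450 nm.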

[6] = system: ccK18; experiment: ccK18 quantification in mouse plasma; format: in vivo, mice; conditions: single IV dose 10 mg/kg, 2–4 h after dosing; vehicle approx 700 U/L
[7] = single oral dose study, tumor-bearing mice; cited from earlier work
[8] = system: xenograft tumor models; conditions: 60 mg/kg QD; cited from earlier work
[9] = system: colorectal tumors; conditions: APCmin/+ mouse, cited from earlier work
[10] = animal models; cited from earlier work
[11] = 60 mg/kg oral once daily for seven days
[12] = 60 mg/kg oral once daily, at 1 h

IC50 ([2]; Homo sapiens, SK-OV-3, read-out: IC50 of cyclin D1 reduction): 4 to 5 µM
accumulation of the drug in plasma [4, 11]: No significant accumulation
mean trough concentrations in the plasma [4, 11]: 18.8 ± 6.6 ng/mL
peak tumor concentration [4, 12]: around 4,000 ng/ml
peak tumor concentration (equivalent) [4, 12]: ~ 10 µM
SMILES: CC1(C)CC(C)(C)c2cc(NC(=S)Nc3ccc([N+](=O)[O-])cc3)ccc2S1 [SHetA2]
maximum inhibition of cyclin D1 levels [1]: ~ 80%
cyclin D1 level restored, of baseline ([2]; 24 h after drug removal, after 24 h exposure to 10 µM): over 80%
maximum inhibition of cyclin D1 levels ([2]; SKOV3 cells, 24 h exposure, 1-15 µM, ELISA): ~ 70%
time at which cyclin D1 levels began to recover after drug removal ([2]; after 24 h exposure to 10 µM, drug removed from culture medium): 4 h
cyclin D1 reduction / inhibition observed ([2]; cancer cells (cell line not named at the place), dose-dependent): up to 70%
effect on total mortalin levels [3]: no effect
maximum reduction in cyclin D1 in tumor [5]: ~ 70%
peak plasma ccK18 level [6]: 913 U/L
elimination half-life [7]: 4.5 h
antitumor activity [8]: 40–60%
reduction of cyclin D1 in the tumors ([9]; 30 mg/kg QD): 50%
reduction of cyclin D1 in the tumors ([9]; 60 mg/kg QD): 90%
reduction of incidence of colorectal tumors ([9]; QD doses of 30 or 60 mg/kg): over 50%
adverse effects in genetic toxicology assays and toxicity tests [10]: no adverse effects observed
